Data set [1] can be described thus: Volume of distribution in rat at 1 mg/kg, iv and 1 mg/kg, po. The data set is classed as ADME, organism-based. As to conditions: in vivo, read-out: Vdss. In a few lines: (§1)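 Male CD rats, jugular vein cannulated under general anaesthesia; dosed 1 mg/kg iv (tail vein) and po (gavage). Serial 0.2 ml blood samples taken from the cannula into heparin, centrifuged to plasma, stabilised with 0.01 parts 85% phosphoric acid, frozen. Plasma levels measured by LC–MS–MS after C18 solid-phase extraction, with internal standard.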

Data set [2] in a line: Clearance in rat at 1 mg/kg, iv and 1 mg/kg, po. The data set is classed as ADME, organism-based. As to conditions: in vivo. In a few lines:
as §1

Data set [3] addresses T1, Endothelin-converting enzyme 1 (Homo sapiens) (UniProt P42892).
T1 sequence (whole entry): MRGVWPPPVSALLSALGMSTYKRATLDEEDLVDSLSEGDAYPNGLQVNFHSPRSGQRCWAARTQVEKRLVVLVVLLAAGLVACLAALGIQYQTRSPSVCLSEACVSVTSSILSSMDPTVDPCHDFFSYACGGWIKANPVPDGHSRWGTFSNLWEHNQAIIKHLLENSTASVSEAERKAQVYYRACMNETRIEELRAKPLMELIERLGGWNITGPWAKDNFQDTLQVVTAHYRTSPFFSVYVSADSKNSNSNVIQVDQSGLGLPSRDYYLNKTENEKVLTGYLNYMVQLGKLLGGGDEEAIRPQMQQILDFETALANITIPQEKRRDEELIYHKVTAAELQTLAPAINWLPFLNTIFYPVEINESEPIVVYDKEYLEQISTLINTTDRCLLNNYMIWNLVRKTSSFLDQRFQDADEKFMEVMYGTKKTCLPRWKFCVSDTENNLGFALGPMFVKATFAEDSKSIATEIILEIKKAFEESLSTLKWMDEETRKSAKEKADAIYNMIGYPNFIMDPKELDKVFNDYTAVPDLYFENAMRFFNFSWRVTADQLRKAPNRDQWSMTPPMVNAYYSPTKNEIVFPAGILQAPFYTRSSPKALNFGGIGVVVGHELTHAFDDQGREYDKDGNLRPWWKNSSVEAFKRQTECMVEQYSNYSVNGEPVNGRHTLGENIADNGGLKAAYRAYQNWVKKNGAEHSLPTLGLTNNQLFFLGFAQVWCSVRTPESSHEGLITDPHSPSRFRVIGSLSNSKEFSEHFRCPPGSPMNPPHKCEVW
Briefly: Inhibition of human ECE1. The gist of the method: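 Human ECE-1, run like the ACE assay (50 mM Tris-Cl pH 7.4, 300 mM NaCl, EDTA stop), with Big ET-1 as substrate. IC50 from dilution series.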

The nature of data set [4]: Permeability from apical to basolateral side of the Caco-2 cell membrane at pH 7.4. The format is ADME, cell-based. The following applies: human, Caco-2, pH 7.4. In a few lines: (§2)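 Caco-2 monolayers; apparent permeability (Papp) measured with pH 7.4 in both apical and basolateral chambers.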
(In general: Passage across Caco-2 layers is used to estimate intestinal permeability.)

Another data set is filed under the species Sus scrofa. Kind of data set: Inhibition of pig ACE. In a few lines: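 Porcine ACE; same format as the NEP assay. Substrate o-aminobenzoyl-Gly-Gly-p-nitro-Phe-Pro-OH, 10 µM final, in 50 mM Tris-Cl pH 7.4 (37 °C) with 300 mM NaCl. Stopped with 2 mM EDTA; fluorescence read-out. IC50 from dilution series.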
Data set [5] in a line: Oral bioavailability in rat at 1 mg/kg, iv and 1 mg/kg, po. The data set is classed as ADME, organism-based. The following applies: in vivo. In a few lines:
as §1

The nature of data set [6]: Permeability from basolateral to apical side of the Caco-2 cell membrane at pH 7.4. The format is ADME, cell-based. As to conditions: human, Caco-2, pH 7.4. In a few lines: as §2
Data set [7] is described as follows: Inhibition of dog kidney cortex NEP at pH 7. Also noted: species or system Canis lupus familiaris.
The nature of data set [8]: Metabolic stability in human liver microsomes at 1 uM. The data set is classed as ADME, Microsome. The gist of the method:
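Human liver microsomes, 1 µM compound with 0.5 µM CYP. Reported as first-order compound disappearance half-life.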

Data set [9] can be described thus: Fraction unbound ligand in rat at 1 mg/kg, iv and 1 mg/kg, po. As to conditions: in vivo. The format is ADME, organism-based. The gist of the method:
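Fraction unbound in rat plasma measured at 1 µg/ml by equilibrium dialysis against isotonic Krebs–Ringer bicarbonate buffer, pH 7.4.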

Data set [10] in a line: Half life in rat at 1 mg/kg, iv and 1 mg/kg, po. The format is ADME, organism-based. The following applies: in vivo. The gist of the method:
as §1

Data set [11] in a line: Tmax in rat at 1 mg/kg, iv and 1 mg/kg, po. The data set is classed as ADME, organism-based. As to conditions: in vivo. The gist of the method:
as §1

Data set [12] is described as follows: Inhibition of dog kidney cortex NEP at pH 7.4. Also noted: species or system Canis lupus familiaris.
A short description of data set [13]: Distribution coefficient, log D in n-octanol and phosphate buffer at pH 7.4. The data set is classed as physicochemical.
A further data set is filed under the species Homo sapiens. Briefly: Protein binding in human plasma at 1 ug/ml by equilibrium dialysis. The following applies: read-out: PPB (converted). For orientation: In equilibrium dialysis only unbound substance equilibrates across the membrane.
For data set [14], the target named is T2, Neprilysin (Oryctolagus cuniculus, UniProt P08049).
T2 sequence (P08049 whole entry): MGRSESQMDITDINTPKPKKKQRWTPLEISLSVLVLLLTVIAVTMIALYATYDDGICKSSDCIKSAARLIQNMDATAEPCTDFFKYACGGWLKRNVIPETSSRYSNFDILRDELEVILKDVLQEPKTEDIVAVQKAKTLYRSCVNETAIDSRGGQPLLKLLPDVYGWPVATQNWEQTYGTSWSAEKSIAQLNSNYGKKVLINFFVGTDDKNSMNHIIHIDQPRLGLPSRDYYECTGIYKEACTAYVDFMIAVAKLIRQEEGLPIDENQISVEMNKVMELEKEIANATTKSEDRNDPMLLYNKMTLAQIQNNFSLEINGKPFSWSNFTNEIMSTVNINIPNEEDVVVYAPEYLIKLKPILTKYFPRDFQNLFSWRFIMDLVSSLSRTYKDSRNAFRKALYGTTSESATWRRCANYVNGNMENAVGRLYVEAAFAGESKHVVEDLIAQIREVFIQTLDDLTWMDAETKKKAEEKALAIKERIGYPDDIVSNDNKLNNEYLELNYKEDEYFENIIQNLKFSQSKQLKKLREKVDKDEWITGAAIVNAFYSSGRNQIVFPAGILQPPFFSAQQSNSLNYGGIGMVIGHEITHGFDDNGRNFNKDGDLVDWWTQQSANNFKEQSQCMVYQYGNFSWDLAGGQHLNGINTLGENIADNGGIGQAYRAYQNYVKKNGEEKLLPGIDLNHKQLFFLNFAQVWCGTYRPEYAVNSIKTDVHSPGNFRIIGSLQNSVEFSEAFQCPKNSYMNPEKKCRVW
Briefly: Inhibition of rabbit NEP. The gist of the method:
(§3)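 Fluorogenic assay with Abz-D-Arg-Arg-Leu-EDDnp as substrate (solution at 50 µM before mixing). Inhibitor is pre-mixed with substrate, and enzyme is added, diluted so that conversion stays at or below ~10% in 1 h. Incubation runs 1 h at 37 °C with shaking in Tris–Cl, then is stopped with phosphoramidon. Read-out is Ex320/Em420. Each IC50 uses a 10-point half-log series in duplicate.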

The target in data set [15] is T3, Neprilysin (Rattus norvegicus, UniProt P07861).
T3 sequence (P07861 whole entry): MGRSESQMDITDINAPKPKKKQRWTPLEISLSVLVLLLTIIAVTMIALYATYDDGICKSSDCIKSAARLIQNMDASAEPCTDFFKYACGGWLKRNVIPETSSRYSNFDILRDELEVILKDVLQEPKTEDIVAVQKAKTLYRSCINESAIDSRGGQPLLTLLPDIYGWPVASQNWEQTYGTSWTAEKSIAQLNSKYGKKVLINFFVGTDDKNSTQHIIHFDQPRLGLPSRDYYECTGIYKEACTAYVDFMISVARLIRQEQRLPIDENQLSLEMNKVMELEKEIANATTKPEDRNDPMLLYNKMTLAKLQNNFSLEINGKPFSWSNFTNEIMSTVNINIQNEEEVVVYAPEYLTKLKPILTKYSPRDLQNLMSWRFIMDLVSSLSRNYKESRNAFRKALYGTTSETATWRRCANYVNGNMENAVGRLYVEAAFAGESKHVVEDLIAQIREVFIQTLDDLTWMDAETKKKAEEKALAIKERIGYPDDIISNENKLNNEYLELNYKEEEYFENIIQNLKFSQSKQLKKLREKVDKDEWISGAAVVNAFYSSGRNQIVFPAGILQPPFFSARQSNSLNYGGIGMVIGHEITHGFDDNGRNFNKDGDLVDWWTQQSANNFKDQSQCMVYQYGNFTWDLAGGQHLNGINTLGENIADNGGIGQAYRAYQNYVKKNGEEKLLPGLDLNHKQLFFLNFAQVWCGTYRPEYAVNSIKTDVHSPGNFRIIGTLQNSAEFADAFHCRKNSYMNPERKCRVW
Kind of data set: Inhibition of rat NEP. The gist of the method: as §3

Each structure is given as a SMILES string.

The record followed here is ChEMBL document CHEMBL1144531, “Novel selective inhibitors of neutral endopeptidase for the treatment of female sexual arousal disorder” (Bioorg Med Chem, 2007).

As to `COCC[C@H](CC1(C(=O)NC2(CO)Cc3ccccc3C2)CCCC1)C(=O)O`, the Vd in [1] came to 7.5 L/kg. Moreover, in [2], the clearance stood at 18 mL/min/kg. Also, the Activity (in data set [3]; in the data set filed under Sus scrofa) was greater than 3 µM each time. This compound had a Papp A→B in data set [4] of 1 ×10⁻⁶ cm/s. Further, the bioavailability in data set [5] came to 109%. The compound further displayed a Papp B→A in data set [6] of 2.5 ×10⁻⁶ cm/s. The figures for the IC50 in data set [7] and in data set [12] were 5.4 nM and 14.2 nM, respectively. For the same compound, the half-life at 1 µM in data set [8] is greater than 2 h. The compound also displayed a fraction unbound in [9] of 0.088. The half-life in data set [10] is 4.8 h. For the same compound, in data set [11], the Tmax is less than 1 h. The compound further yielded a logD in data set [13] of -0.2. In addition, in the data set filed under Homo sapiens, the fraction unbound at 1 ug/ml is 0.228.
In the case of `COCC[C@H](CC1(C(=O)NCCCc2ccc(Cl)cc2)CCCC1)C(=O)O`, the Vd in data set [1] worked out at 0.6 L/kg. The compound also gave a clearance in data set [2] of 3.5 mL/min/kg. For the same compound, the Activity (in data set [3]; in the data set listed under Sus scrofa) was greater than 3 µM in each case. The Papp A→B in [4] amounted to 12 ×10⁻⁶ cm/s. Besides, in data set [5], the bioavailability is 70%. The same compound gave a basolateral-to-apical permeability (Papp B→A) in [6] of 14 ×10⁻⁶ cm/s. Further, the IC50 in data set [7] came to 0.9 nM; on Neprilysin [14], 0.8 nM; in data set [12] it was 3.8 nM; on Neprilysin [15] it was 0.6 nM. This compound also came in with a half-life at 1 µM in [8] greater than 2 h. Further, the fraction unbound in data set [9] turned out to be 0.083. The half-life in [10] was 1.9 h. This compound also came in with a log distribution coefficient (logD) in data set [13] of 1.

For orientation: Papp A→B means how fast a substance crosses the layer from the apical side. By Papp B→A is commonly meant the apparent permeability from the basolateral to the apical side of a cell layer. One may read the IC50 as the concentration needed to halve the response being measured. Usually half-life stands for how long it takes for the measured level to halve. The Tmax is the time at which the peak concentration occurs. By logD is commonly meant the decadic logarithm of the distribution of all forms, ionised or not, between an organic phase and buffer at a given pH.
